What was measured:
[1] = target: Centromere-associated protein E (Mus musculus, UniProt Q6RT24); experiment: Binding affinity to wild-type mouse CENP-E assessed as inhibition constant
[2] = target: Centromere-associated protein E (Homo sapiens, UniProt Q02224, I182L); experiment: Binding affinity to human CENP-E I182L mutant assessed as inhibition constant
ARH-77 = experiment: Anticancer activity against human ARH-77 cells assessed as cell growth inhibition measured after 72 hrs by DAPI staining based analysis; type: functional
Summary of the method: (§1)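 Cells were seeded and, after 24 h, DNA content was read as T0. Cells were then exposed to varying drug concentrations for a further 72 h (T72). Fixed cells were DAPI-stained and DNA content measured by automated imaging. T72 values were normalized to T0. GI50 is the concentration giving 50% growth inhibition between T0 and Ymax, obtained by curve fitting.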

BC-3 = experiment: Anticancer activity against human BC-3 cells assessed as cell growth inhibition measured after 72 hrs by DAPI staining based analysis; type: functional; summary of the method: as §1
BV-173 [3] = experiment: Anticancer activity against human BV-173 cells assessed as cell growth inhibition measured after 72 hrs by DAPI staining based analysis; type: functional
Summary of the method: (§2)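 Cells were seeded, and DNA content at 24 h after seeding (T0) was read by imaging of fixed, DAPI-stained cells. Cells were then exposed to a range of drug concentrations for a further 72 h (T72) and DNA content was read again. T72 values were normalized to T0, and GI50 was taken from curve fits as the concentration giving 50% growth inhibition relative to T0 and Ymax.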

[4] = Anticancer activity against human C32TG cells assessed as cell growth inhibition measured after 72 hrs by DAPI staining based analysis; type: functional; summary of the method: as §2
CAL-54 = experiment: Anticancer activity against human CAL-54 cells assessed as cell growth inhibition measured after 72 hrs by DAPI staining based analysis; type: functional; summary of the method: as §2
[5] = Anticancer activity against human CML-T1 cells assessed as cell growth inhibition measured after 72 hrs by DAPI staining based analysis; type: functional; summary of the method: as §2
CRO-AP2 = experiment: Anticancer activity against human CRO-AP2 cells assessed as cell growth inhibition measured after 72 hrs by DAPI staining based analysis; type: functional
Summary of the method: (§3)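 Cells seeded, DAPI-stained DNA content of fixed cells read by imaging 24 h after seeding (T0), and again after a further 72 h exposure to a range of drug concentrations (T72). T72 values were normalized to T0. Curve fits gave the concentration producing 50% growth inhibition relative to T0 and Ymax (GI50).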

DU-145 = experiment: Anticancer activity against human DU-145 cells assessed as cell growth inhibition measured after 72 hrs by DAPI staining based analysis; type: functional; summary of the method: as §3
EKVX = experiment: Anticancer activity against human EKVX cells assessed as cell growth inhibition measured after 72 hrs by DAPI staining based analysis; type: functional; summary of the method: as §3
HCT-8 = experiment: Anticancer activity against human HCT-8 cells assessed as cell growth inhibition measured after 72 hrs by DAPI staining based analysis; type: functional
[6] = Anticancer activity against human KHOS-240S cells assessed as cell growth inhibition measured after 72 hrs by DAPI staining based analysis; type: functional
M14 = experiment: Anticancer activity against human M14 cells assessed as cell growth inhibition measured after 72 hrs by DAPI staining based analysis; type: functional
MCF-10A = experiment: Anticancer activity against human MCF-10A cells assessed as cell growth inhibition measured after 72 hrs by DAPI staining based analysis; type: functional
SiHa = experiment: Anticancer activity against human SiHa cells assessed as cell growth inhibition measured after 72 hrs by DAPI staining based analysis; type: functional
SK-NEP-1 = experiment: Anticancer activity against human SK-NEP-1 cells assessed as cell growth inhibition measured after 72 hrs by DAPI staining based analysis; type: functional
SW837 = experiment: Anticancer activity against human SW837 cells assessed as cell growth inhibition measured after 72 hrs by DAPI staining based analysis; type: functional
UACC-257 = experiment: Anticancer activity against human UACC-257 cells assessed as cell growth inhibition measured after 72 hrs by DAPI staining based analysis; type: functional
CWR22R = experiment: Anticancer activity against human 22Rv1 cells assessed as cell doubling measured for 72 hrs by DAPI staining based analysis; type: functional
BV-173 [7] = experiment: Anticancer activity against human BV-173 cells assessed as cell doubling measured for 72 hrs by DAPI staining based analysis; type: functional
[8] = Anticancer activity against human COLO-704 cells assessed as cell doubling measured for 72 hrs by DAPI staining based analysis; type: functional
HCC 2998 = experiment: Anticancer activity against human HCC 2998 cells assessed as cell doubling measured for 72 hrs by DAPI staining based analysis; type: functional
HCT-116 = experiment: Anticancer activity against human HCT-116 cells assessed as cell doubling measured for 72 hrs by DAPI staining based analysis; type: functional
HPAF-II = experiment: Anticancer activity against human HPAF-II cells assessed as cell doubling measured for 72 hrs by DAPI staining based analysis; type: functional
HT-1080 = experiment: Anticancer activity against human HT-1080 cells assessed as cell doubling measured for 72 hrs by DAPI staining based analysis; type: functional
MCF7 = experiment: Anticancer activity against human MCF7 cells assessed as cell doubling measured for 72 hrs by DAPI staining based analysis; type: functional
MDA-MB-175-VII = experiment: Anticancer activity against human MDA-MB-175-VII cells assessed as cell doubling measured for 72 hrs by DAPI staining based analysis; type: functional
NCI-H716 = experiment: Anticancer activity against human NCI-H716 cells assessed as cell doubling measured for 72 hrs by DAPI staining based analysis; type: functional
RD = experiment: Anticancer activity against human RD cells assessed as cell doubling measured for 72 hrs by DAPI staining based analysis; type: functional
RL = experiment: Anticancer activity against human RL cells assessed as cell doubling measured for 72 hrs by DAPI staining based analysis; type: functional
RL95-2 = experiment: Anticancer activity against human RL95-2 cells assessed as cell doubling measured for 72 hrs by DAPI staining based analysis; type: functional
[9] = Anticancer activity against human NL-SCLC3 cells assessed as cell doubling measured for 72 hrs by DAPI staining based analysis; type: functional
SNU-398 = experiment: Anticancer activity against human SNU-398 cells assessed as cell doubling measured for 72 hrs by DAPI staining based analysis; type: functional
SNU-449 = experiment: Anticancer activity against human SNU-449 cells assessed as cell doubling measured for 72 hrs by DAPI staining based analysis; type: functional
SR = experiment: Anticancer activity against human SR cells assessed as cell doubling measured for 72 hrs by DAPI staining based analysis; type: functional
SW872 = experiment: Anticancer activity against human SW872 cells assessed as cell doubling measured for 72 hrs by DAPI staining based analysis; type: functional
COLO 205 = experiment: Antitumor activity against human COLO 205 cells in xenograft model assessed as difference between median time to endpoint time of treated versus control group at 62.5 mg/kg; type: functional
NCI-H460 = experiment: Antitumor activity against human NCI-H460 cells in xenograft model assessed as difference between median time to endpoint time of treated versus control group at 62.5 mg/kg; type: functional
MX1 = experiment: Antitumor activity against human MX1 cells in xenograft model assessed as difference between median time to endpoint time of treated versus control group at 62.5 mg/kg; type: functional

Centromere-associated protein E (Mus musculus, UniProt Q6RT24), sequence (Q6RT24 whole entry): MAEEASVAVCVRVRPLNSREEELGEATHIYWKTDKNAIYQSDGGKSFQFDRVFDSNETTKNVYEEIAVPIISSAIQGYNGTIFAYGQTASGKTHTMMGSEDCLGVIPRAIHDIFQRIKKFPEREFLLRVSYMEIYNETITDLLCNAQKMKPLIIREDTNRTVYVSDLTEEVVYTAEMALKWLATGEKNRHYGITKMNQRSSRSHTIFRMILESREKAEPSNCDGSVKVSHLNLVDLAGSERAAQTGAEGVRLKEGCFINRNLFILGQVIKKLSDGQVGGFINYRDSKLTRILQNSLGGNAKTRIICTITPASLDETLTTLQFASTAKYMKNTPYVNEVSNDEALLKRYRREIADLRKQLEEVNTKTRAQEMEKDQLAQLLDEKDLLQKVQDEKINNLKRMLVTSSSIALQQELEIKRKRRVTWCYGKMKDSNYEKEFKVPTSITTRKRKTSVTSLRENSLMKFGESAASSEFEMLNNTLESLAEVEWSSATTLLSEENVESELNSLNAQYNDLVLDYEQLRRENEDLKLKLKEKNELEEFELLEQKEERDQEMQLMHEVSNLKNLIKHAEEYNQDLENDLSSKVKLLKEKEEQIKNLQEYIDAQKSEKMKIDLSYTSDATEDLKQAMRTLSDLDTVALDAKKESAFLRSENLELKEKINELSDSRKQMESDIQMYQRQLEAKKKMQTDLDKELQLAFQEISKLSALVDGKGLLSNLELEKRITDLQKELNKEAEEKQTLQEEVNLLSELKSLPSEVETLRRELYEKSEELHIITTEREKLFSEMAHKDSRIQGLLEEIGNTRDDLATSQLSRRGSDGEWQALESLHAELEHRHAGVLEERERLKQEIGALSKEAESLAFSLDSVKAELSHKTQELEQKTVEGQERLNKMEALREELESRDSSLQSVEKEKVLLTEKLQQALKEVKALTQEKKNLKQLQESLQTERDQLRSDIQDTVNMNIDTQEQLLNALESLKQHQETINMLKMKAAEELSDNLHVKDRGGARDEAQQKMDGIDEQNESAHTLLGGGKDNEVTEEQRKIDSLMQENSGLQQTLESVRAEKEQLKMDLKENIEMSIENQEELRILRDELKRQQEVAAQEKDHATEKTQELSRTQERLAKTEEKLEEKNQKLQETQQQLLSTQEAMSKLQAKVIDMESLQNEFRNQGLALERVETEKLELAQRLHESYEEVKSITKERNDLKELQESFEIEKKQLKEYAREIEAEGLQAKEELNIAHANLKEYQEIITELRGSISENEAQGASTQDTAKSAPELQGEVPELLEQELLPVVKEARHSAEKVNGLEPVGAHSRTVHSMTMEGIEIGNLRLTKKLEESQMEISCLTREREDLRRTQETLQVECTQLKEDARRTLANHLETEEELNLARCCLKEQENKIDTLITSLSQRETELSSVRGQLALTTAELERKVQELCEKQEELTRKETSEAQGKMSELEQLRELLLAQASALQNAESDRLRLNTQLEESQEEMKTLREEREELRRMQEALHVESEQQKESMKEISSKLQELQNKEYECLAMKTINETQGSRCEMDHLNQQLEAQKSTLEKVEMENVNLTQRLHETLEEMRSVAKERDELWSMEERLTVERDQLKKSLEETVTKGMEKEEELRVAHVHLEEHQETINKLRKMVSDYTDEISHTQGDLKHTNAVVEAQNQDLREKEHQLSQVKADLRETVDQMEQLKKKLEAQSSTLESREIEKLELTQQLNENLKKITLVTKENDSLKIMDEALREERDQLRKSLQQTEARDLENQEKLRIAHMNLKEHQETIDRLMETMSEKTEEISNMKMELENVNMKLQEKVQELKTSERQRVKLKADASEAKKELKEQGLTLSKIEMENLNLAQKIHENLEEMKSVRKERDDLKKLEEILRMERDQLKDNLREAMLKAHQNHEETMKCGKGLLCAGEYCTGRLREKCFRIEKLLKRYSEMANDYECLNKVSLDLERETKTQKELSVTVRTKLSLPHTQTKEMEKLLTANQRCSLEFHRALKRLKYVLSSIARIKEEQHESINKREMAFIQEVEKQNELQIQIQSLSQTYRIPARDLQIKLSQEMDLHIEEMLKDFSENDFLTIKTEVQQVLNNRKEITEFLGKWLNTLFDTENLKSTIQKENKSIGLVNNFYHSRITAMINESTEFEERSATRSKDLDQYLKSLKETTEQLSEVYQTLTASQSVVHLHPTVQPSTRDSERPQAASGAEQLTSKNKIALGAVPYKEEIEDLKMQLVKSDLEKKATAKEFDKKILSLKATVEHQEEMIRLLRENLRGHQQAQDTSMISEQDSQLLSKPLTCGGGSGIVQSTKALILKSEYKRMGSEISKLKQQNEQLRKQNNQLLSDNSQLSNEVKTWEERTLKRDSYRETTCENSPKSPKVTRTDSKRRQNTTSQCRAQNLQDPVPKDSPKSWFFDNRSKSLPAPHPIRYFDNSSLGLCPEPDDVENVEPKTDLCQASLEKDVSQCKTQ
Centromere-associated protein E (Homo sapiens, UniProt Q02224, I182L), sequence (Q02224 whole entry I182L): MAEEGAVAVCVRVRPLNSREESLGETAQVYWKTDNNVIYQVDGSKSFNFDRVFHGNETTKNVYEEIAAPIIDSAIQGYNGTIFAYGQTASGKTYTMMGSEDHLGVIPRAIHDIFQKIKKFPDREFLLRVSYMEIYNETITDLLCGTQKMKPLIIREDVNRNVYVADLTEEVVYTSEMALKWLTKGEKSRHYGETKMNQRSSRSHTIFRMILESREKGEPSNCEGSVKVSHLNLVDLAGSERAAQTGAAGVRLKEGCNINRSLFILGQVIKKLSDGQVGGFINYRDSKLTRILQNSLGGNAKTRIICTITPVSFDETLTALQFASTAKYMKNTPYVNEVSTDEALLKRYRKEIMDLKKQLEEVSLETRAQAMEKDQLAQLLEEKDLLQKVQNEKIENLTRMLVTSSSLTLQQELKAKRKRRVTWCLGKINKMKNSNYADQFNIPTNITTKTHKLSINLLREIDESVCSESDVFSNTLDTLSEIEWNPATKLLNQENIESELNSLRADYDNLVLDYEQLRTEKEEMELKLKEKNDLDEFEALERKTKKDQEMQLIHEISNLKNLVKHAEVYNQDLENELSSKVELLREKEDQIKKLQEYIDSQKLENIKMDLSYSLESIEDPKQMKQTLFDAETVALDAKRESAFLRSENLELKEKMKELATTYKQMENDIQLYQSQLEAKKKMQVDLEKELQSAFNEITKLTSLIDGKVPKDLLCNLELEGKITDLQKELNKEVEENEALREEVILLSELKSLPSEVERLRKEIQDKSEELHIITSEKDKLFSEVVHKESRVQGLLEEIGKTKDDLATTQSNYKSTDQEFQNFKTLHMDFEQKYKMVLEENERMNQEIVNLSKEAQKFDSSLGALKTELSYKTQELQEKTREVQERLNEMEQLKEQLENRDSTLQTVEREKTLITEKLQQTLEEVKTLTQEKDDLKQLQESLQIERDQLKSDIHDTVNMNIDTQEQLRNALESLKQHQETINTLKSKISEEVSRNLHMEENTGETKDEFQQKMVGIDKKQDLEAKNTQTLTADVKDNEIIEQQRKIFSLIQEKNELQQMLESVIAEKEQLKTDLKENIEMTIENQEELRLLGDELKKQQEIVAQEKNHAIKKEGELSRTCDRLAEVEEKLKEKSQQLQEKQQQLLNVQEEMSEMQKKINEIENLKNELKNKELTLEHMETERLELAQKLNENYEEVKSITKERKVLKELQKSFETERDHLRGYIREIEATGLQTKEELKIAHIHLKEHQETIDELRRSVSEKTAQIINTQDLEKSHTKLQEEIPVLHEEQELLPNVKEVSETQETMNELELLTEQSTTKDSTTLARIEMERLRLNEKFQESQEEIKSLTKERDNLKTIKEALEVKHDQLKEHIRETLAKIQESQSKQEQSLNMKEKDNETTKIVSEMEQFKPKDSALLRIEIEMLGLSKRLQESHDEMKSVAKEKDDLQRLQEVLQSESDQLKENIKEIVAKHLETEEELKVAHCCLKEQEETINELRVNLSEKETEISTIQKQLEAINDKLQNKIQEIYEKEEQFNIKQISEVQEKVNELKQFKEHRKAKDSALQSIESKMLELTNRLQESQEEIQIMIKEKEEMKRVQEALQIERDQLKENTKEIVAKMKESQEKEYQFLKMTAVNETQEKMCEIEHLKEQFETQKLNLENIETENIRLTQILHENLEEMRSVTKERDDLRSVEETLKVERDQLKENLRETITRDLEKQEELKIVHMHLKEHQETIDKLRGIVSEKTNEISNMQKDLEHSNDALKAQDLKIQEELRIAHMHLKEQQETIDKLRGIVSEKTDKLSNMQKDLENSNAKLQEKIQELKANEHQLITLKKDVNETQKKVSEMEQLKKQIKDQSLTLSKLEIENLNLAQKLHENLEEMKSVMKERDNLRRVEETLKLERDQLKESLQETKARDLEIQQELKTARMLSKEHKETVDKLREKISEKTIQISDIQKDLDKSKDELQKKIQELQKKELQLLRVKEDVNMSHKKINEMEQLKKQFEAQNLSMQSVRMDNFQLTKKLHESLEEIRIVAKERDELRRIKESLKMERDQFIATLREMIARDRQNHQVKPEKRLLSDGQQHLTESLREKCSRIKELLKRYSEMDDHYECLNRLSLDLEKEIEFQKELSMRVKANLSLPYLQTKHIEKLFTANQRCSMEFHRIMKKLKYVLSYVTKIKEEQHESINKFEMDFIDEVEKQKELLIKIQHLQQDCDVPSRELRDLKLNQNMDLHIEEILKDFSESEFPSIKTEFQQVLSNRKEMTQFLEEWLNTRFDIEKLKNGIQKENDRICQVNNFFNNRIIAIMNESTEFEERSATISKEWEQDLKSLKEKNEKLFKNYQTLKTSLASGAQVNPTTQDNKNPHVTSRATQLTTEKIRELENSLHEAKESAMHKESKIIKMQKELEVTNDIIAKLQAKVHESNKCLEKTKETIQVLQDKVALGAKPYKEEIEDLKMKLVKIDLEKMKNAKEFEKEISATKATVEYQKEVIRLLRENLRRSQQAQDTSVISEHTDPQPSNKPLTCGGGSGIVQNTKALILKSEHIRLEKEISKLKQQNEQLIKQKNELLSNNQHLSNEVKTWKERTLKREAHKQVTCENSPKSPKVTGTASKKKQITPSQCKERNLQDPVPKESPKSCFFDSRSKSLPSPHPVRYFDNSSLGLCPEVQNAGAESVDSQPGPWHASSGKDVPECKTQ

CC(C)Oc1ccc(C(=O)N[C@H](CNC(=O)CN(C)C)Cc2ccc(-c3cn4cccc([C@H](C)O)c4n3)cc2)cc1Cl [GSK-923295A]
Ki [1]: 67 nM | Ki [2]: 14 nM | GI50 (ARH-77): 34 nM | GI50 (BC-3): 88 nM | GI50 (BV-173 [3]): 56 nM | GI50 [4]: 28 nM | GI50 (CAL-54): 49 nM | GI50 [5]: 13 nM | GI50 (CRO-AP2): 51 nM | GI50 (DU-145): 23 nM | GI50 (EKVX): 28 nM | GI50 (HCT-8): 35 nM | GI50 [6]: 37 nM | GI50 (M14): 27 nM | GI50 (MCF-10A): 16 nM | GI50 (SiHa): 29 nM | GI50 (SK-NEP-1): 55 nM | GI50 (SW837): 33 nM | GI50 (UACC-257): 32 nM | Activity (CWR22R): 2.46 | Activity (BV-173 [7]): 2.16 | Activity [8]: 2.48 | Activity (HCC 2998): 2.76 | Activity (HCT-116): 4.11 | Activity (HPAF-II): 2.42 | Activity (HT-1080): 3.05 | Activity (MCF7): 1.65 | Activity (MDA-MB-175-VII): 1.15 | Activity (NCI-H716): 1.41 | Activity (RD): 2.56 | Activity (RL): 3.17 | Activity (RL95-2): 2.48 | Activity [9]: 2.68 | Activity (SNU-398): 2.53 | Activity (SNU-449): 2.33 | Activity (SR): 2.84 | Activity (SW872): 2.43 | Time (COLO 205): 24.9 days | Time (NCI-H460): 15.4 days | Time (MX1): 1.4 days

Reference: ChEMBL document CHEMBL5705890, “Antitumor activity of an allosteric inhibitor of centromere-associated protein-E” (Proc Natl Acad Sci U S A, 2010)
